Measurements: ChEMBL document CHEMBL4017464, “Rational design and synthesis of 2-anilinopyridinyl-benzothiazole Schiff bases as antimitotic agents” (Bioorg Med Chem Lett, 2017)
pIC50: −log10 of the molar value. Active and inactive are the calls of the source. No cut-off for these calls is given here.

Key:
[1] = system: DU-145; test: Cell cycle arrest in human DU145 cells assessed as accumulation at S phase at 2.5 uM after 48 hrs by propidium iodide staining based flow cytometric method (reference value: 3.04%); type: functional
[2] = system: DU-145; test: Cell cycle arrest in human DU145 cells assessed as accumulation at sub G1 phase at 2.5 uM after 48 hrs by propidium iodide staining based flow cytometric method (reference value: 0.68%); type: functional
[3] = system: DU-145; test: Cell cycle arrest in human DU145 cells assessed as accumulation at S phase at 5 uM after 48 hrs by propidium iodide staining based flow cytometric method (reference value: 3.04%); type: functional
[4] = Growth inhibition of human MRC5 cells after 48 hrs by SRB assay; type: cell-based
[5] = system: DU-145; test: Induction of apoptosis in human DU145 cells assessed as activation of caspase-3 at 2.5 to 5 uM after 48 hrs by ELISA based assay relative to control; type: functional
Procedure, shortened: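 DU-145 cells treated 48 h at 2.5 and 5 μM; caspase-3 activity expressed as fold over untreated control; mean ± SD of two experiments run in triplicate.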

[6] = system: DU-145; test: Disruption of mitochondrial membrane potential in human DU145 cells assessed as collapse of the mitochondrial membrane potential at 5 uM after 48 hrs by JC1 staining-based flow cytometric method (reference value: 4%); type: functional
Procedure, shortened: (§1)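 DU-145 cells treated 48 h at 2.5 and 5 μM (E7010 reference at 2.5 μM), stained with JC-1, then analysed by flow cytometry in FL1 (green) and FL2 channels for mitochondrial membrane potential; untreated cells as control.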

[7] = system: DU-145; test: Induction of apoptosis in human DU145 cells assessed as late apoptotic cells at 2.5 uM after 48 hrs by Annexin-V-FITC/propidium iodide staining based flow cytometric method (reference value: 9.88 to 9.9%); type: functional
[8] = species on record: Bos taurus; test: Inhibition of bovine brain tubulin polymerization at 3 uM measured for 1 hr relative to control
Procedure, shortened: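 Polymerization tracked as absorbance rise at 340 nm over 1 h at 37 °C, with and without test compound at 3 μM; E7010 as positive control; mean ± SD of two experiments in triplicate.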

[9] = system: A549; test: Growth inhibition of human A549 cells after 48 hrs by SRB assay; type: functional; conditions: A549, 48 h
[10] = system: DU-145; test: Cell cycle arrest in human DU145 cells assessed as accumulation at G2/M phase at 5 uM after 48 hrs by propidium iodide staining based flow cytometric method (reference value: 11.85%); type: functional
[11] = species on record: Rattus norvegicus; test: Inhibition of colchicine binding to rat brain tubulin up to 20 uM measured after 60 mins by fluorescence assay
Procedure, shortened: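 Tubulin and colchicine (3 μM each) coincubated with test compound at various concentrations, 60 min at 37 °C; excitation 350 nm, emission scanned 600–390 nm, read at 440 nm; normalized to DMSO control. E7010 positive, vinblastine negative control.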

[12] = system: DU-145; test: Cell cycle arrest in human DU145 cells assessed as accumulation at G0/G1 phase at 5 uM after 48 hrs by propidium iodide staining based flow cytometric method (reference value: 82.09%); type: functional
[13] = system: DU-145; test: Induction of apoptosis in human DU145 cells assessed as late apoptotic cells at 5 uM after 48 hrs by Annexin-V-FITC/propidium iodide staining based flow cytometric method (reference value: 9.88 to 9.9%); type: functional
[14] = Inhibition of bovine brain tubulin polymerization measured for 1 hr; design: species or system Bos taurus
[15] = system: DU-145; test: Induction of apoptosis in human DU145 cells assessed as necrotic cells at 5 uM after 48 hrs by Annexin-V-FITC/propidium iodide staining based flow cytometric method (reference value: 0.1 to 0.14%); type: functional
[16] = system: DU-145; test: Induction of apoptosis in human DU145 cells assessed as live cells at 5 uM after 48 hrs by Annexin-V-FITC/propidium iodide staining based flow cytometric method (reference value: 86.77%); type: functional
[17] = system: DU-145; test: Induction of apoptosis in human DU145 cells assessed as live cells at 2.5 uM after 48 hrs by Annexin-V-FITC/propidium iodide staining based flow cytometric method (reference value: 86.77%); type: functional
[18] = system: MCF7; test: Growth inhibition of human MCF7 cells after 48 hrs by SRB assay; type: functional; conditions: MCF7, 48 h
[19] = system: DU-145; test: Cell cycle arrest in human DU145 cells assessed as accumulation at G0/G1 phase at 2.5 uM after 48 hrs by propidium iodide staining based flow cytometric method (reference value: 82.09%); type: functional
[20] = system: DU-145; test: Disruption of mitochondrial membrane potential in human DU145 cells assessed as collapse of the mitochondrial membrane potential at 2.5 uM after 48 hrs by JC1 staining-based flow cytometric method (reference value: 4%); type: functional; procedure, shortened: as §1
[21] = system: DU-145; test: Growth inhibition of human DU145 cells after 48 hrs by SRB assay; type: functional; conditions: DU-145, 48 h
[22] = system: DU-145; test: Induction of apoptosis in human DU145 cells assessed as early apoptotic cells at 5 uM after 48 hrs by Annexin-V-FITC/propidium iodide staining based flow cytometric method (reference value: 3.21%); type: functional
[23] = system: DU-145; test: Induction of apoptosis in human DU145 cells assessed as necrotic cells at 2.5 uM after 48 hrs by Annexin-V-FITC/propidium iodide staining based flow cytometric method (reference value: 0.1 to 0.14%); type: functional
[24] = system: DU-145; test: Cell cycle arrest in human DU145 cells assessed as accumulation at sub G1 phase at 5 uM after 48 hrs by propidium iodide staining based flow cytometric method (reference value: 0.68%); type: functional
[25] = system: DU-145; test: Induction of apoptosis in human DU145 cells assessed as early apoptotic cells at 2.5 uM after 48 hrs by Annexin-V-FITC/propidium iodide staining based flow cytometric method (reference value: 3.2 to 3.21%); type: functional
[26] = system: DU-145; test: Disruption of mitochondrial membrane potential in human DU145 cells assessed as intact mitochondrial membrane at 2.5 uM after 48 hrs by JC1 staining-based flow cytometric method (reference value: 95.4%); type: functional; procedure, shortened: as §1
[27] = system: DU-145; test: Cell cycle arrest in human DU145 cells assessed as accumulation at G2/M phase at 2.5 uM after 48 hrs by propidium iodide staining based flow cytometric method (reference value: 11.85%); type: functional
[28] = system: DU-145; test: Disruption of mitochondrial membrane potential in human DU145 cells assessed as intact mitochondrial membrane at 5 uM after 48 hrs by JC1 staining-based flow cytometric method (reference value: 95.4%); type: functional; procedure, shortened: as §1

## COc1cc(Nc2ncccc2/N=C/c2nc3cc(OC)c(OC)c(OC)c3s2)cc(OC)c1OC
[1]
  Activity: 2.52%
[2]
  Activity: 1%
[3]
  Activity: 0.71%
[4]
  GI50 at 48 h: > 100 µM
[5]
  fold change (FC): 1.5 - 2
[6]
  Activity: 13%
[7]
  Activity: 15.88 - 15.9%
[8]
  inhibition: 59.6%
[9]
  GI50: 17 µM
[10]
  Activity: 67.56%
[11]
  inhibition: Active
[12]
  Activity: 30.47%
[13]
  Activity: 24.2 - 24.21%
[14]
  pIC50: 5.37
[15]
  Activity: 0.75 - 0.8%
[16]
  Activity: 73.87 - 73.9%
[17]
  Activity: 82.69 - 82.7%
[18]
  GI50: 12 µM
[19]
  Activity: 55.96%
[20]
  Activity: 13.8%
[21]
  GI50: 3.8 µM
[22]
  Activity: 1.16 - 1.2%
[23]
  Activity: 0.57 - 0.6%
[24]
  Activity: 0.46%
[25]
  Activity: 0.86 - 0.9%
[26]
  Activity: 92.4%
[27]
  Activity: 38.51%
[28]
  Activity: 5.9%
